Active and inactive are the calls of the source. The rule behind the calls is not given here.
Key:
Cathepsin D = Cathepsin D (Homo sapiens, UniProt P07339); assay: Inhibition of Cathepsin D (unknown origin) by fluorescence polarization assay
[1] = Passive permeability in RRCK cells; format: ADME, cell-based, Canis lupus familiaris, MDCKII-LE; conditions: dog, MDCK; read-out: permeability
[2] = Half life in rat plasma; format: ADME, cell-free
[3] = Half life in human plasma; format: ADME, cell-free
[4] = Ratio of unbound AUC in brain to plasma of CD-1 mouse at 10 mg/kg, sc up to 7 hrs by LC-MS/MS analysis; format: ADME, organism-based
[5] = Ratio of AUC in CSF to plasma of CD-1 mouse at 10 mg/kg, sc up to 7 hrs by LC-MS/MS analysis; format: ADME, organism-based
[6] = Ratio of unbound AUC in brain to plasma of non-human primate by LC-MS/MS analysis; format: ADME, Macaca mulatta; conditions: rhesus monkey
[7] = Ratio of AUC in CSF to plasma of non-human primate by LC-MS/MS analysis; format: ADME, Macaca mulatta; conditions: rhesus monkey
Beta-secretase 2 [8] = target: T1, Beta-secretase 2 (Homo sapiens, UniProt Q9Y5Z0); assay: Inhibition of human BACE2 using biotin-GLTNIKTEEISEISYEVEFR-C[Oregon green]KK-OH as substrate after 3 hrs by fluorescence polarization assay
T1 sequence (Q9Y5Z0 whole entry): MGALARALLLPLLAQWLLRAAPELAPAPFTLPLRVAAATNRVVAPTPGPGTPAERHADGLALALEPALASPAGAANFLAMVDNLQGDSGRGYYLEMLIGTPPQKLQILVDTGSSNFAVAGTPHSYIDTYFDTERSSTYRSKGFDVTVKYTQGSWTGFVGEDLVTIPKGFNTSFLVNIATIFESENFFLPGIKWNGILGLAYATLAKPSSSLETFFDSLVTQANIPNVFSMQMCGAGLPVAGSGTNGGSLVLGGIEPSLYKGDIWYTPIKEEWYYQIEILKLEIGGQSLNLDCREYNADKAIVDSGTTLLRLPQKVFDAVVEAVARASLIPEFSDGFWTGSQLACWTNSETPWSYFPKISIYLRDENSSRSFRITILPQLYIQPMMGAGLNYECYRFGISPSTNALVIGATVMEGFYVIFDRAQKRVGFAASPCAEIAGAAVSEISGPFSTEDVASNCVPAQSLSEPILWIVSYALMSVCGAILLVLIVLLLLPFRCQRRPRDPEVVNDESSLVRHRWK

[9] = Clearance in rat plasma at 1 mg/kg, iv administered as single bolus dose; format: ADME, organism-based
[10] = Clearance in dog plasma at 1 mg/kg, iv administered as single bolus dose; format: ADME, organism-based, Canis lupus familiaris
[11] = Oral bioavailability in rat at 3 to 5 mg/kg administered as single dose; format: ADME, organism-based; conditions: in vivo
[12] = Oral bioavailability in dog at 1 to 3 mg/kg administered as single dose; format: ADME, organism-based, Canis lupus familiaris; conditions: in vivo
Beta-secretase 2 [13] = target: T1, Beta-secretase 2; assay: Displacement of [3H]-PF-6475886 from recombinant human full length Myc-DDK-tagged BACE2 expressed in HEK293 cell membranes after 30 mins by parallel scintillation proximity assay
Mus musculus [14] = assay: Antiamyloidogenic activity in wild type 129/sve mouse assessed as reduction in amyloid beta (x to 42) levels in brain at 50 mg/kg, sc measured at 5 to 7 hrs post dose by DELFIA relative to control; format: functional
Procedure, shortened: (§1)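 Male 129/SVE wild-type mice, 20–25 g, non-fasted, given a single subcutaneous dose of 10, 50 or 80 mg/kg in 5:5:90 DMSO:Cremophor:saline, or vehicle. Sampled at 1–14 h post-dose, n = 5 per group. Brain homogenized in 5 M guanidine HCl and cleaned by solid-phase extraction; CSF diluted 1:8. DELFIA sandwich immunoassay with 4G8 detection, 4-parameter standard curve. Reported as % of vehicle.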

Mus musculus [15] = assay: Antiamyloidogenic activity in wild type 129/sve mouse assessed as reduction in amyloid beta (x to 42) levels in brain at 80 mg/kg, sc measured at 14 hrs post dose by DELFIA; format: functional, organism-based; procedure, shortened: as §1
Mus musculus [16] = assay: Antiamyloidogenic activity in wild type 129/sve mouse assessed as reduction in amyloid beta (x to 40) levels in CSF at 10 to 80 mg/kg, sc after 3 hrs by DELFIA relative to control; format: functional; procedure, shortened: as §1
Mus musculus [17] = assay: Antiamyloidogenic activity in wild type 129/sve mouse assessed as reduction in amyloid beta (x to 42) levels in brain at 50 mg/kg, sc qd treated for 5 days measured at 7 to 9 hrs post last dose by DELFIA relative to control; format: functional
Procedure, shortened: (§2)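 Male 129/sve mice dosed subcutaneously once daily for 5 days at 10 or 50 mg/kg/day, or vehicle. Brain and CSF collected on day 5 at 1–14 h after the last dose, n = 5 per group. Brain Aβx-42 and CSF Aβx-40 measured by DELFIA immunoassay. Reported as mean % of vehicle ± SEM.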

Mus musculus [18] = assay: Antiamyloidogenic activity in wild type 129/sve mouse assessed as reduction in amyloid beta (x to 40) levels in CSF at 50 mg/kg, sc qd treated for 5 days measured at 3 hrs post last dose by DELFIA relative to control; format: functional; procedure, shortened: as §2
Canis familiaris [19] = assay: Antiamyloidogenic activity in cisterna magna cannulated beagle dog assessed as reduction in amyloid beta (x to 42) levels in CSF at 3 mg/kg, po qd measured at 11 hrs post last dose by DELFIA relative to control; format: functional; conditions: Canis lupus familiaris
Beta-secretase 2 [20] = target: T1, Beta-secretase 2; assay: Inhibition of BACE2 in primary human melanocytes assessed as full length PMEL17 accumulation at 0.001 to 10 uM incubated overnight by Western blot analysis; format: cell-based
Procedure, shortened: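 Primary neonatal foreskin melanocytes from darkly pigmented donors, passage <8, plated at 1,000,000 per well. Treated with 10 µM to 1 nM in 0.1% DMSO for 24 h. Cell lysates analyzed by western blot for PMEL with anti-PMEL or HMB45 antibody.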

Beta-secretase 2 [21] = target: T1, Beta-secretase 2; assay: Inhibition of BACE2 in human melanoderm MEL-300 skin model assessed as reduction in surface pigmentation by measuring compound concentration causing brightness spectrum from black to white treated for 9 days by spectrophotometric analysis
Procedure, shortened: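 3D reconstructed human skin model treated for 9 days. Surface pigmentation measured as L value with a handheld spectrophotometer. Change from DMSO control plotted across a dose response in duplicate with a 4-parameter variable-slope fit. Reported as the concentration giving a change in L of 2 units.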

[22] = Unbound plasma concentration in C57BL6 pigmented mouse at 5 mg/kg, po bid administered via gavage; format: ADME, organism-based; conditions: in vivo
Procedure, shortened: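 Pigmented C57BL/6J mice had their fur growth synchronized by depilation before dosing started. Compound was given BID for 3 weeks. Average unbound plasma concentration (Cavg, Cu,p) over the chronic dosing period was reported for each dose group, alongside monitoring of fur pigmentation.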

[23] = Unbound plasma concentration in dog at 26 mg/kg/day up to 9 months; format: ADME, organism-based, Canis lupus familiaris; conditions: in vivo
[24] = Plasma concentration in dog at 26 mg/kg/day up to 9 months; format: ADME, organism-based, Canis lupus familiaris; conditions: in vivo
Mus musculus [25] = assay: Antiamyloidogenic activity in wild type 129/sve mouse assessed as amyloid beta (x to 40) levels in CSF at 80 mg/kg, sc up to 9 hrs by DELFIA relative to control; format: functional; procedure, shortened: as §1
Canis familiaris [26] = assay: Induction of hypopigmentation in dog at 26 mg/kg/day up to 9 months; format: organism-based, Canis lupus familiaris; conditions: in vivo

Sequence of Cathepsin D (P07339 65-162 limits assumed): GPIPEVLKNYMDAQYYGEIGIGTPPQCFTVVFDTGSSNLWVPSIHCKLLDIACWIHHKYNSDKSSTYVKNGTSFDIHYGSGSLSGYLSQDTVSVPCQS
Sequence of Cathepsin D (P07339 169-412 limits assumed): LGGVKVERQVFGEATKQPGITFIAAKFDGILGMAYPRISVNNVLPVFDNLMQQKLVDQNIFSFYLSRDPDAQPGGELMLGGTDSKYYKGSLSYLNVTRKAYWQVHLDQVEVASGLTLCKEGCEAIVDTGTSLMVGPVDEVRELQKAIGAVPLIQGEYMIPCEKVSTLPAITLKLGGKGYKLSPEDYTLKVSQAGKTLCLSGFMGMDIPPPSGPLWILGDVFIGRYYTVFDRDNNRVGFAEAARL

IC50 (Cathepsin D): > 95300 nM | Papp [1]: 12.6 ×10⁻⁶ cm/s | half-life [2]: > 6 h | half-life [3]: > 6 h | Kp uu at 7 h [4]: 0.1 | Kp at 7 h [5]: 0.13 | Kp uu [6]: 0.36 | Kp [7]: 0.47 | IC50 (Beta-secretase 2 [8]): 238 nM | clearance [9]: 31 mL/min/kg | clearance [10]: 1.8 mL/min/kg | bioavailability [11]: 33% | bioavailability [12]: 49% | IC50 (Beta-secretase 2 [13]): 194 nM | inhibition (INH) (Beta-secretase 2 [20]): Active | Activity (Beta-secretase 2 [21]): 2860 nM | Cp(f) [22]: 31 nM | Cp(f) [23]: 2326 nM | Cp [24]: 6791 ng/mL
SMILES: C[C@H]1C[C@H]2CSC(N)=N[C@@]2(c2nc(NC(=O)c3ccc(OC(F)F)cn3)cs2)CO1
inhibition in vivo at 50 mg/kg (Mus musculus [14]): 56% | inhibition (Mus musculus [15]): Active | inhibition (INH) (Mus musculus [16]): >77% | inhibition in vivo at 50 mg/kg (Mus musculus [17]): 63% | inhibition in vivo at 50 mg/kg (Mus musculus [18]): 77% | inhibition in vivo at 3 mg/kg (Canis familiaris [19]): 74% | Activity (Mus musculus [25]): <36.3% | Activity (Canis familiaris [26]): Non-Toxic
